According to ChEMBL document CHEMBL1132383, “Cardioselective antiischemic ATP-sensitive potassium channel (K(ATP)) openers. 6. Effect of modifications at C6 of benzopyranyl cyanoguanidines” (J Med Chem, 1999):

Legend:
Type in all cases: functional
Rattus norvegicus [1] = organism: Rattus norvegicus; assay: Antiischemic potency by measurement of increase in time to contracture in globally ischemic isolated perfused rat hearts
Method in brief: (§1)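 Isolated rat hearts, perfused and then subjected to global ischemia. Activity is read as the lengthening of time to onset of ischemic contracture. Compounds were first tested at 10 μM. EC25 for increasing time to contracture was then determined.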

Rattus norvegicus [2] = organism: Rattus norvegicus; assay: In vitro relaxation of rat aorta precontracted with methoxamine.
Method in brief: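 Rat aortic rings precontracted with methoxamine. IC50 is the concentration giving relaxation, reported as the mean of n = 4 or more.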

[3] = Ratio of Antiischemic potency to vasorelaxant potency.
Method in brief: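 Selectivity is calculated as the EC25 for lengthening time to contracture in globally ischemic isolated rat hearts divided by the IC50 for relaxing methoxamine-contracted rat aorta.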

Rattus norvegicus [4] = organism: Rattus norvegicus; assay: Antiischemic potency by measurement of increase in time to contracture in globally ischemic isolated perfused rat hearts.; method in brief: as §1
Rattus norvegicus [5] = organism: Rattus norvegicus; assay: Antiischemic potency by measurement of increase in time to contracture in globally ischemic isolated perfused rat hearts at 1 uM.
Method in brief: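 Isolated perfused rat hearts under global ischemia, compound present at 1 μM. Cardioprotection is read as the increase in time to onset of ischemic contracture.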

Structure (SMILES)	EC25 (Rattus norvegicus [1]) [nM]	IC50 (Rattus norvegicus [2]) [nM]	Ratio [3]	EC25 (Rattus norvegicus [4]) [nM]	Activity (Rattus norvegicus [5]) [%]
CC(C)CN(C)S(=O)(=O)c1ccc2c(c1)[C@@H](/N=C(\NC#N)Nc1ccc(Cl)cc1)[C@H](O)C(C)(C)O2	250				
CC1(C)Oc2ccc(S(=O)(=O)Nc3ccccc3)cc2[C@@H](/N=C(\NC#N)Nc2ccc(Cl)cc2)[C@@H]1O	1900	3300	0.6		
CC1(C)Oc2ccc(C#N)cc2[C@@H](N2CCCC2=O)[C@@H]1O [CROMAKALIM]	8900		278		
C[C@@H]1CCC[C@H](C)N1S(=O)(=O)c1ccc2c(c1)[C@@H](/N=C(\NC#N)Nc1ccc(Cl)cc1)[C@H](O)C(C)(C)O2	340	500	0.68		
CC1CCN(S(=O)(=O)c2ccc3c(c2)[C@@H](/N=C(\NC#N)Nc2ccc(Cl)cc2)[C@H](O)C(C)(C)O3)CC1	650				
CCN(CC(F)(F)F)S(=O)(=O)c1ccc2c(c1)[C@@H](/N=C(\NC#N)Nc1ccc(Cl)cc1)[C@H](O)C(C)(C)O2	260				
CC1(C)Oc2ccc(C#N)cc2[C@H](N(Cc2ncc[nH]2)c2ccc(Cl)cc2)[C@H]1O [BMS-191095]	1400	> 30000	< 0.05		
CC1(C)Oc2ccc(C#N)cc2[C@@H](/N=C(\NC#N)Nc2ccc(Cl)cc2)[C@@H]1O	2500		1.4		
CC(C)CN(CC(C)C)S(=O)(=O)c1ccc2c(c1)[C@@H](/N=C(\NC#N)Nc1ccc(Cl)cc1)[C@H](O)C(C)(C)O2	40	9400	0.004		
CC(C)N(C(C)C)S(=O)(=O)c1ccc2c(c1)[C@@H](/N=C(\NC#N)Nc1ccc(Cl)cc1)[C@H](O)C(C)(C)O2	240				
CC1(C)Oc2ccc(S(=O)(=O)N3CCOCC3)cc2[C@@H](/N=C(\NC#N)Nc2ccc(Cl)cc2)[C@@H]1O	1000	3100	0.32		
CC1(C)Oc2ccc(S(=O)(=O)NC3CCCCC3)cc2[C@@H](/N=C(\NC#N)Nc2ccc(Cl)cc2)[C@@H]1O	2200	11700	0.19		
CCN(CC)S(=O)(=O)c1ccc2c(c1)[C@@H](/N=C(\NC#N)Nc1ccc(Cl)cc1)[C@H](O)C(C)(C)O2	300	1100	0.27		
CC1(C)Oc2ccc(S(=O)(=O)N3CCCCC3)cc2[C@@H](/N=C(\NC#N)Nc2ccc(Cl)cc2)[C@@H]1O	270	1900	0.14		
CC1(C)Oc2ccc(S(=O)(=O)N3CCCC3)cc2[C@@H](/N=C(\NC#N)Nc2ccc(Cl)cc2)[C@@H]1O				330	
CC1(C)Oc2ccc(S(=O)(=O)N3CCCCCC3)cc2[C@@H](/N=C(\NC#N)Nc2ccc(Cl)cc2)[C@@H]1O	600				
C=C(c1ccccc1)c1ccc2c(c1)[C@@H](/N=C(\NC#N)Nc1ccc(Cl)cc1)[C@H](O)C(C)(C)O2		10700			3
CC1(C)Oc2ccc(C(=O)Cc3ccccc3)cc2[C@@H](/N=C(\NC#N)Nc2ccc(Cl)cc2)[C@@H]1O	400	6800	0.06		
CC1(C)Oc2ccc(S(=O)(=O)N3CCC(Cc4ccccc4)CC3)cc2[C@@H](/N=C(\NC#N)Nc2ccc(Cl)cc2)[C@@H]1O	940	> 30000			
CC1(C)Oc2ccc(S(=O)(=O)N3CCCC(Cc4ccccc4)C3)cc2[C@@H](/N=C(\NC#N)Nc2ccc(Cl)cc2)[C@@H]1O (some centres undefined)	1100				
CC1(C)Oc2ccc(S(=O)(=O)c3ccccc3)cc2[C@@H](/N=C(\NC#N)Nc2ccc(Cl)cc2)[C@@H]1O	800	500	1.6		
CC1(C)Oc2ccc(S(N)(=O)=O)cc2[C@@H](/N=C(\NC#N)Nc2ccc(Cl)cc2)[C@@H]1O	>10000	41300			
COP(=O)(c1ccccc1)c1ccc2c(c1)[C@@H](/N=C(\NC#N)Nc1ccc(Cl)cc1)[C@H](O)C(C)(C)O2 (some centres undefined)	2400	44100	0.05		
CC(C)(C)C(=O)c1ccc2c(c1)[C@@H](/N=C(\NC#N)Nc1ccc(Cl)cc1)[C@H](O)C(C)(C)O2	1800	5400	0.33		
CC1CC(C)CN(S(=O)(=O)c2ccc3c(c2)[C@@H](/N=C(\NC#N)Nc2ccc(Cl)cc2)[C@H](O)C(C)(C)O3)C1 (some centres undefined)	230	32100	0.007		
CC1(C)Oc2ccc(Cc3ccccc3)cc2[C@@H](/N=C(\NC#N)Nc2ccc(Cl)cc2)[C@@H]1O	11100	10000	1.1		
CC1(C)Oc2ccc(C(=O)c3ccccc3)cc2[C@@H](/N=C(\NC#N)Nc2ccc(Cl)cc2)[C@@H]1O	900	7100	0.13		
CC1(C)Oc2ccc(C(=O)Nc3ccccc3)cc2[C@@H](/N=C(\NC#N)Nc2ccc(Cl)cc2)[C@@H]1O	>10000	> 100000			
